Measurements: ChEMBL document CHEMBL1130275, “Novel N-substituted 3 alpha-[bis(4'-fluorophenyl)methoxy]tropane analogues: selective ligands for the dopamine transporter” (J Med Chem, 1997)

How the values were obtained:
[1] = target: Sodium-dependent dopamine transporter (Rattus norvegicus) (UniProt P23977); test: Inhibition of binding of [3H]WIN-35 428 to dopamine transporter (in rat caudate putamen) by 10 uM of compound.; format: tissue-based
[2] = target: T1, Sodium-dependent dopamine transporter (Rattus norvegicus, UniProt P23977); test: Displacement of [3H]WIN-35 428 from the dopamine transporter in rat caudate putamen.; format: tissue-based
In short: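 Rat caudate putamen membranes washed in Krebs-HEPES pH 7.4, 0.5% w/v final. Filtration through BSA-soaked GF/B. Compounds run at 0.01 nM–100 μM, three experiments in triplicate. Ki derived by LIGAND nonlinear fitting of two-site binding.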

[3] = target: T1, Sodium-dependent dopamine transporter; test: In vitro inhibition of dopamine uptake in rat tissue, was determined using [3H]DAU as radioligand
In short: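 Rat caudate putamen slices (225 μm, cross-chopped) in oxygenated Krebs-HEPES at 37 °C. Stopped with ice-cold buffer and filtration. Accumulated label extracted with methanol/HCl and counted; filter blank subtracted. IC50 taken from the linear portion of the concentration–response curve by regression.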

[4] = target: T2, Muscarinic acetylcholine receptor M1 (Rattus norvegicus, UniProt P08482); test: Binding affinity against Muscarinic acetylcholine receptor M1 sites of rat
T2 sequence (P08482 whole entry): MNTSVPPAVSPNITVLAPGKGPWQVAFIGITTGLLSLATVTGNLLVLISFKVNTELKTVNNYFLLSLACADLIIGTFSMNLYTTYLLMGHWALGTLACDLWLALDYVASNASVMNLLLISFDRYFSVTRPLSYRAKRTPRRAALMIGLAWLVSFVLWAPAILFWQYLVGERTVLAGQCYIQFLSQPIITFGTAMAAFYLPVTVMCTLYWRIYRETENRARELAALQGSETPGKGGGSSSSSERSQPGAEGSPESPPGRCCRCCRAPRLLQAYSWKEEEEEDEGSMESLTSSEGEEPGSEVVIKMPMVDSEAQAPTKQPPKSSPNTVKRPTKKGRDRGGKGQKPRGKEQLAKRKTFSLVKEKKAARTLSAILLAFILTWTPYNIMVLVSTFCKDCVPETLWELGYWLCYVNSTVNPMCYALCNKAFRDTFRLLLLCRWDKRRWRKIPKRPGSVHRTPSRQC
In short: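 Whole rat brain minus cerebellum, membranes made by two-step centrifugation and resuspended in 10 mM Tris pH 7.4. Assay buffer is 10 mM Tris-HCl with 5 mM MgCl2. Membrane is preincubated 5 min with the compound, then [3H]pirenzepine 3 nM final is added for 1 h at 37 °C. Filtration through PEI-soaked GF/B. Compounds run at 0.01 nM–100 μM, ≥3 independent experiments in triplicate.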

[5] = target: T3, Sodium-dependent noradrenaline transporter (Homo sapiens, UniProt P23975); test: (§1) Compound was evaluated for binding to Norepinephrine Transporter (NET) using [3H]desmethylimipramine as radioligand; settings: concentration not given here
In short: (§2)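 Binding data supplied by an outside contract lab using published methods. SERT: [3H]citalopram, 0.7 nM final. NET: [3H]desmethylimipramine, 3.0 nM final.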

[6] = target: Sodium-dependent serotonin transporter (Rattus norvegicus) (UniProt P31652); test: (§3) Compound is evaluated for binding to Serotonin transporter using [3H]citalopram as radioligand in rat brain; format: tissue-based; settings: concentration not given here; in short: as §2
[7] = target: T3, Sodium-dependent noradrenaline transporter; test: as §1; in short: as §2
[8] = target: Sodium-dependent serotonin transporter (Rattus norvegicus, UniProt P31652); test: as §3; format: tissue-based; in short: as §2
[9] = target: T3, Sodium-dependent noradrenaline transporter; test: Compound was evaluated for binding to Norepinephrine Transporter (NET).; in short: as §2

T1 sequence (P23977 whole entry): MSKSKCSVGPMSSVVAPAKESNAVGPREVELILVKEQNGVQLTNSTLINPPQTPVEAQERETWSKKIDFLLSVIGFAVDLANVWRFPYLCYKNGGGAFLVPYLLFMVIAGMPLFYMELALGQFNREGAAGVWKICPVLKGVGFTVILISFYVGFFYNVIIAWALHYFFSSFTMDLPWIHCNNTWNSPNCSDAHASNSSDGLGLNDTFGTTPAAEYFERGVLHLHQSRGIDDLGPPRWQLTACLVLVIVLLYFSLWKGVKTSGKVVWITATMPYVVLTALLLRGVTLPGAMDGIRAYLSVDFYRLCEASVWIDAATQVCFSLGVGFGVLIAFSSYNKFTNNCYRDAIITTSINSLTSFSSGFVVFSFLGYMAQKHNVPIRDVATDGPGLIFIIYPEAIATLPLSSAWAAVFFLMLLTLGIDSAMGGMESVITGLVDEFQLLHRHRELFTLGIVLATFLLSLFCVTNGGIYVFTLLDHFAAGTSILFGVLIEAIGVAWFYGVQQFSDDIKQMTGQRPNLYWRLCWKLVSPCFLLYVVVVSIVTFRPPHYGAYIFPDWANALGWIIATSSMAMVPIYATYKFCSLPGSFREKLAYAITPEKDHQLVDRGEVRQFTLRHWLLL
Sequence of Sodium-dependent serotonin transporter (Rattus norvegicus) (P31652 whole entry): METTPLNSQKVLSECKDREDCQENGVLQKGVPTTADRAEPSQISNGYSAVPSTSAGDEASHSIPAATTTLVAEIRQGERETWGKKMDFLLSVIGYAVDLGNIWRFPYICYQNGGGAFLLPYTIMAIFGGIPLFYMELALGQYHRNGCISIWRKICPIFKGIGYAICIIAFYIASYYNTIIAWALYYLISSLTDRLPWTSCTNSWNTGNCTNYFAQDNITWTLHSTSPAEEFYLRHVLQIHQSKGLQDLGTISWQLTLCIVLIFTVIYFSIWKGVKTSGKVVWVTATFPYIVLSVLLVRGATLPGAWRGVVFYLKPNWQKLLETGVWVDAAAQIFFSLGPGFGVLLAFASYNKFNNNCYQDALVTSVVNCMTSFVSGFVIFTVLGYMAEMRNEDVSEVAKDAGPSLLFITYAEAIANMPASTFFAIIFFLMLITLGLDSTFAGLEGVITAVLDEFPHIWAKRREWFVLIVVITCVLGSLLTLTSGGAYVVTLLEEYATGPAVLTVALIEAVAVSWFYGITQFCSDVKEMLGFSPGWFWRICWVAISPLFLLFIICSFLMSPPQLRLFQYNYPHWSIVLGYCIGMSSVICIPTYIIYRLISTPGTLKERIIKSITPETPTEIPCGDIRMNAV
Sequence of Sodium-dependent serotonin transporter (P31652 whole entry): as above
T3 sequence (P23975 whole entry): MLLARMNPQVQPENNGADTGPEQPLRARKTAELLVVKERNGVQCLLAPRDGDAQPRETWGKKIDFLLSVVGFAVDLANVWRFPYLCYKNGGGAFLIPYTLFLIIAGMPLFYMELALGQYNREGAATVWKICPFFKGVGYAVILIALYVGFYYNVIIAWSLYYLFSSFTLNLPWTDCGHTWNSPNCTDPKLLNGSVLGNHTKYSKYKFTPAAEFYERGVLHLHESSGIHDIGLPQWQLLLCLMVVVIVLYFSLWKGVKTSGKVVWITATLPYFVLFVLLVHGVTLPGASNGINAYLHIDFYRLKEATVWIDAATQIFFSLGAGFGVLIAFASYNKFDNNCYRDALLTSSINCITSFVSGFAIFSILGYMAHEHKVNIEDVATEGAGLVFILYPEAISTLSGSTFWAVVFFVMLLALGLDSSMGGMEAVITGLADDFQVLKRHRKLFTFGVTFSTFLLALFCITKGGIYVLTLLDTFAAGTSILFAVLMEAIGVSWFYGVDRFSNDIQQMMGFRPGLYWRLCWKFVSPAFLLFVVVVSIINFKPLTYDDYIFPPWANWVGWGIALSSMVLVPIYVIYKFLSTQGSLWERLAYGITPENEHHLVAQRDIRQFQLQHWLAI
Sequence of Sodium-dependent dopamine transporter (Rattus norvegicus) (P23977 whole entry): as the sequence (P23977 whole entry) above

Row | SMILES | inhibition [1] | Ki [2] | IC50 [3] | Ki [4] | inhibition [5] | inhibition [6] | Ki [7] | Ki [8] | Ki [9]
1 | CS(=O)(=O)N1C2CCC1CC(OC(c1ccc(F)cc1)c1ccc(F)cc1)C2 (configuration not stated) | 18% | – | – | – | – | – | – | – | –
2 | O=[N+]([O-])c1ccc(CCCCN2[C@@H]3CC[C@H]2C[C@@H](OC(c2ccc(F)cc2)c2ccc(F)cc2)C3)cc1 | – | 20.2 nM | 650 nM | – | – | – | – | – | –
3 | C[N+]1(C)[C@@H]2CC[C@H]1C[C@@H](OC(c1ccc(F)cc1)c1ccc(F)cc1)C2 | – | 108 nM | 130 nM | 29.1 nM | 38% | 79% | – | – | –
4 | Fc1ccc(C(OCCN2C3CCC2CC(OC(c2ccc(F)cc2)c2ccc(F)cc2)C3)c2ccc(F)cc2)cc1 (configuration not stated) | – | 634 nM | – | – | – | – | – | – | –
5 | Fc1ccc(C(OC2CC3CCC(C2)N3CC2CC2)c2ccc(F)cc2)cc1 (configuration not stated) | – | 32.4 nM | 180 nM | 136 nM | – | – | 4790 nM | 1190 nM | –
6 | Fc1ccc(CN2C3CCC2CC(OC(c2ccc(F)cc2)c2ccc(F)cc2)C3)cc1 (configuration not stated) | – | 95.6 nM | 200 nM | 611 nM | 60% | – | – | – | –
7 | CN1C2CCC1CC(OC(c1ccc(F)cc1)c1ccc(F)cc1)C2 (configuration not stated) [DIFLUOROBENZTROPINE] | – | – | – | – | – | – | > 8500 nM | 2440 nM | –
8 | O=CN1C2CCC1CC(OC(c1ccc(F)cc1)c1ccc(F)cc1)C2 (configuration not stated) | – | 2020 nM | 5400 nM | 12300 nM | 29.4% | 1.6% | – | – | –
9 | Fc1ccc(CCCN2C3CCC2CC(OC(c2ccc(F)cc2)c2ccc(F)cc2)C3)cc1 (configuration not stated) | – | 60.7 nM | – | – | – | – | – | – | –
10 | Cc1ccc(S(=O)(=O)N2C3CCC2CC(OC(c2ccc(F)cc2)c2ccc(F)cc2)C3)cc1 (configuration not stated) | 0% | – | – | – | – | – | – | – | –
11 | Fc1ccc(C(OC2CC3CCC(C2)N3CCCc2ccccc2)c2ccc(F)cc2)cc1 (configuration not stated) | – | 41.9 nM | 230 nM | 136 nM | – | – | 3520 nM | 375 nM | –
12 | CC(=O)N1C2CCC1CC(OC(c1ccc(F)cc1)c1ccc(F)cc1)C2 (configuration not stated) | – | 2340 nM | 4600 nM | – | 8.5% | 1.3% | – | – | –
13 | Fc1ccc(C(OC2CC3CCC(C2)N3Cc2ccccc2)c2ccc(F)cc2)cc1 (configuration not stated) | – | 82.2 nM | 290 nM | 773 nM | – | 74% | 2080 nM | – | –
14 | Fc1ccc(C(OC2CC3CCC(C2)N3)c2ccc(F)cc2)cc1 (configuration not stated) | – | 11.2 nM | 9.7 nM | 156 nM | – | – | – | 2100 nM | > 8000 nM
15 | CCCCN1C2CCC1CC(OC(c1ccc(F)cc1)c1ccc(F)cc1)C2 (configuration not stated) | – | 24.6 nM | 370 nM | 251 nM | – | – | 1330 nM | 1730 nM | –
16 | C=CCN1C2CCC1CC(OC(c1ccc(F)cc1)c1ccc(F)cc1)C2 (configuration not stated) | – | 29.9 nM | 14 nM | 126 nM | – | – | 5920 nM | 1450 nM | –
17 | O=[N+]([O-])c1ccc(-c2ccc(COCCN3C4CCC3CC(OC(c3ccc(F)cc3)c3ccc(F)cc3)C4)cc2)cc1 (configuration not stated) | – | 57 nM | – | – | – | – | – | – | –
